Autophagy HCS – alters autophagy in cells; MEF GFP-LC3 puncta imaging; test concentration mostly 10 µM; calls only at 10 µM (by protocol); 190,000 compounds, 0.98% hits; AID 463193;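 active = percentage of spot-positive cells more than 3 SD above its plate mean, without a fluorescence outlier flag or 80% toxicity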;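 also: spot-positive cell cutoff set from DMSO-treated cells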
Dynein transport – blocks dynein driven cargo transport along microtubules. 220,000 compounds, 0.47% hits. 3617.4 mouse cells, GR-EGFP nuclear translocation imaging; test concentration mostly 20 µM; stimulated with dexamethasone, 1 µM; active compounds read low. z-score, hits read low. AID 1381;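 active = plate z-score of nuclear minus cytoplasmic receptor signal below a set negative limit, without overly bright fluorescence or cell loss, cut at about -3.5 in these data, passing the limit was not always enough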;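 also: z-score of nuclear minus cytoplasmic ring GR-EGFP intensity difference per well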
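medium = tetracycline-free induction medium containing charcoal-stripped FBS | probe or stimulus = dexamethasone, 1.0 µM final | timing = 48 h induction, then 1 h compound, then 30 min agonist, 37 °C | detection = automated 10x imaging of fixed Hoechst-stained cells | read-out basis = nuclear versus cytoplasmic GR-EGFP signal, averaged per well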
Lmaj promast – reduces viability of Leishmania major promastigotes | resazurin fluorescence viability | inhibition, % at 10 µM | 200,000 compounds, 9% hits; in the data active = inhibition above about 50%;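 also: promastigotes grown with compound for 44 hours at 28 °C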
PTEN del growth – PTEN-deleted cell growth suppression; viability, % at 10 µM; 140,000 compounds, 1.2% hits; HCT116 PTEN-null viability, CellTiter-Glo, 60 h; active compounds read low; AID 827;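 active = viability at or below a set limit, 4 SD under the median of all tested compounds, cut at about 3.7% in these data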;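 also: PTEN knockout HCT116 line with beta catenin targeted HCT116 as companion control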
HCT116 bCat-KO – beta-catenin-lacking colon tumor cell growth suppression. viability, % at 10 µM. AID 818. 140,000 compounds, 1.5% hits. HCT116 beta-catenin knockout viability, CellTiter-Glo, 60 h; active compounds read low;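 active = viability at or under a set limit, the compound median less 4 SD, cut at about 6% in these data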;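 also: 0% = Hyamine 1622 control at 20 µM and 100% = untreated cell control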
Active calls of the source: *; i = inactive; / = no result shown; + = active, no number. This is a sample that favours compounds with a hit; in the whole collection about 9.2% have one here.

SMILES | Autophagy HCS | Dynein transport | Lmaj promast | PTEN del growth | HCT116 bCat-KO
C=CCN1C=C/C(=C\C=C(C#N)C#N)c2ccccc21 | i | 2 | 70* | 86 | 84
O=C(NC(=S)NCC1CCCO1)c1ccccc1F (stereo not drawn) | i | 3.1 | -1 | / | /
CCCCn1c(SCC(=O)Nc2ccc3c(c2)CCC3)nc2ccccc2c1=O | i | -0.055 | 69* | 80 | 87
COc1ccc(Br)cc1CNC(=O)Nc1cccs1 | i | 0.44 | 54* | 89 | 98
CN(C)c1nc(-c2ccccc2)c2cnn(Cc3ccccc3)c2n1 | i | 0.5 | 63* | 56 | 66
Cc1ccc(Oc2cc(NC(=O)CCCn3nc([N+](=O)[O-])cc3C)cc([N+](=O)[O-])c2)cc1 | i | 0.29 | 95* | 79 | 80
COc1cc(OC)c(S(=O)(=O)Nc2ccc(C)cn2)cc1NC(C)=O | i | 0.87 | -1 | 99 | 98
O=C(CSc1ccc2nnc(-c3ccc(Cl)cc3)n2n1)N1CCCc2ccccc21 | i | -0.37 | 14 | 2.2* | 2.4*
CC(NC(=O)Cc1ccccc1)c1nc2ccccc2[nH]1 (stereo not drawn) | i | 0.96 | -5 | 87 | 92
CCOC(=O)c1ccc(NC(=O)COc2ccccc2CNCCc2ccccc2)cc1 | i | 0.48 | 101* | / | /
Cc1ccc(O)c(C(=O)CC(=O)c2ccccc2Cl)c1 | i | 0.48 | 95* | / | /
CC1(C)Cc2cccc(OCC(=O)Nc3cccnc3Cl)c2O1 | i | 0.18 | -1 | 98 | 102
COc1ccccc1C1(O)CC2CCC(C1)N2S(=O)(=O)c1ccc(C(C)=O)cc1 (stereo not drawn) | i | -0.86 | 20 | 95 | 101
C/C=C(\C)CN1CCCC(CO)(Cc2ccccc2)C1 (stereo not drawn) | i | -0.042 | 3 | / | /
Cc1cc(NC(=O)COc2cccc(Oc3ccccc3)c2)no1 | + | -1.2 | -3 | 36 | 42
Cc1cccc(C(=O)Nc2ccc(N3CCN(S(C)(=O)=O)CC3)cc2)c1 | i | -0.21 | -7 | / | /
CN(c1ccccc1)S(=O)(=O)c1ccc(Cl)c(C(=O)Nc2nc3ccccc3[nH]2)c1 | i | -0.16 | 99* | 42 | 44
NC(=S)NNC(=O)[C@@H]1CCCC[C@@H]1C(=O)O | i | -0.85 | -7 | 96 | 101
CCOc1ccc(-c2nnn(CC(=O)NCCc3c[nH]c4ccccc34)n2)cc1 | i | -0.29 | 94* | 111 | 100
CCC(c1nnnn1C1CCCCC1)N1CCN(C2CCCC2)CC1 (stereo not drawn) | i | -0.26 | 65* | 80 | 68
COc1ccc(Cn2c(SCc3cc(C)ccc3C)nc3cc(OC)c(OC)cc3c2=N)cc1 | + | 1.5 | 101* | 1.4* | 1.9*
CC(C)c1nc(N2CCN(C(=O)c3ccccc3)CC2)c(C#N)c2c1COC(C)(C)C2 | i | -0.39 | 74* | 57 | 68
O=C(/C=C/c1ccco1)Nc1cccc(NC(=O)/C=C/c2ccco2)n1 | i | 1.2 | 64* | 56 | 62
Cc1cccc(NC(=O)CSc2nnc(-c3ccco3)c(-c3ccco3)n2)c1C | i | 1.1 | 87* | 87 | 80
CC(C)CCN1CCN(Cc2nc3c(s2)CCCC3)CC1CCO (stereo not drawn) | i | -1.2 | 75* | / | /
SMILES | Autophagy HCS | Dynein transport | Lmaj promast | PTEN del growth | HCT116 bCat-KO
Cn1c(SC/C=C/c2ccccc2)nnc1-c1ccco1 | i | -0.62 | 7 | 94 | 95
CCOC(=O)N1CCC(N2C(=O)c3ccccc3C2Nc2cc(OC)c(OC)c(OC)c2)CC1 (stereo not drawn) | / | 0.49 | 1 | 85 | 95
Cc1ccccc1Nc1ncc(C#N)c(N)n1 | / | -0.26 | / | / | /
COc1ccc(N2CCN(CC(O)COCc3ccccc3)CC2)cc1 (stereo not drawn) | i | -0.49 | -2 | / | /
CC(=O)Nc1cc(C(=O)N(C)Cc2ccco2)ccc1Sc1ccc(Cl)cc1 | i | -0.44 | 0 | 91 | 85
C=COCCn1c(=N)n(CCC)c2ccccc21 | i | -0.92 | 4 | 91 | 85
CC(C)NCC(O)COc1c(F)cc(Br)cc1F (stereo not drawn) | i | 0.14 | 30 | 108 | 102
Cc1ccc(C(=O)OCc2cn3ccccc3n2)cc1 | i | -0.084 | -3 | 98 | 104
Cc1ccc(NC(=O)c2ccco2)c([N+](=O)[O-])c1 | i | -0.004 | 1 | / | /
CCN1CCN(C(=O)C2CCN(Cc3cc(Cl)ccc3O)CC2)CC1 | i | 3.2 | 16 | 100 | 92
COc1ccccc1NS(=O)(=O)c1ccc(N/N=C/c2c(C)nn(-c3ccccc3)c2N2CCCC2)c([N+](=O)[O-])c1 | i | 0.84 | 100* | 73 | 68
CC(C)[C@H](NC(=O)c1ccc(Cl)c([N+](=O)[O-])c1)C(=O)NCc1ccc(Cl)cc1Cl | i | 0.54 | 53* | 67 | 68
Clc1cccc(/C=N/Nc2ncnc3ccccc23)c1 | i | -0.21 | 35 | 7 | 2.8*
CCOC(=O)c1[nH]c(C)c(CN(C(C)=O)c2ccc(OCC)cc2)c1C | i | 2.6 | 10 | / | /
CC(NC(=O)CCc1nnc(CCCc2ccccc2)o1)c1ccccc1 (stereo not drawn) | i | 0.26 | 76* | / | /
CC1=NOC(=O)/C1=C\c1ccc(-c2ccc(Br)cc2C(=O)O)o1 | i | 0.26 | -4 | / | /
Cc1ccc(-c2csc(C3=C(O)CN(NC(=O)c4ccco4)C3=N)n2)cc1 | / | 0.2 | / | / | /
O=C(NCCc1ccc(Cl)cc1)/C(=C/c1cccnc1)NC(=O)c1ccccc1 | i | -0.22 | 59* | 93 | 99
Cc1cccc(N=C2NC(=O)/C(=C3/C(=O)N(C)c4ccccc43)S2)c1C | i | -0.45 | 68* | 82 | 79
COC(=O)c1sccc1NC(=O)c1cc(-c2ccc(C)cc2)nc2ccccc12 | i | 0.25 | 1 | 69 | 60
CCCCN(CCCC)CC(O)CN(c1cc([N+](=O)[O-])ccc1OC)S(=O)(=O)c1ccccc1 (stereo not drawn) | i | 0.73 | 71* | 65 | 67
CSc1ccc(S(=O)(=O)Nc2ccc(NC(C)=O)cc2)cc1 | i | -0.32 | 3 | 79 | 76
COc1ccc(C2=NN(C(C#N)c3ccc(OC)c(OC)c3)C(c3ccccc3)C2)cc1 (stereo not drawn) | i | 0.22 | 100* | 47 | 68
COc1ccc(-c2c(C)oc3c(CN4CCN(CCO)CC4)c(O)ccc3c2=O)cc1OC | i | -0.61 | 99* | 89 | 93
CCOC(=O)N1CCN(Cc2cc(Cl)c3cccnc3c2O)CC1 | i | -0.75 | 100* | / | /
SMILES | Autophagy HCS | Dynein transport | Lmaj promast | PTEN del growth | HCT116 bCat-KO
COCCn1c(SCCOc2ccccc2)nc2ccccc2c1=O | i | -1.1 | -4 | / | /
Cc1nnc(N/N=C/c2ccc(-c3ccccc3F)o2)n1N | i | 2.7 | 48 | / | /
CSc1cccc(NS(=O)(=O)c2ccccc2)c1 | i | -0.47 | -1 | 102 | 99
O=c1c(Cl)c2oc3ccccc3nc-2c2ccccc12 | + | -0.86 | 81* | / | /
O=C1c2ccccc2C(=O)c2c1oc(C(F)(F)F)c2C(=O)c1ccccc1 | i | 0.022 | 99* | 1.8* | 2.0*
O=C(CSc1nc(C2CCCCC2)nc2ccccc12)NCc1ccc2c(c1)OCO2 | i | 1.4 | 53* | 72 | 82

High-throughput results (PubChem)
